According to ChEMBL document CHEMBL4699451, “Discovery of BIIB068: A Selective, Potent, Reversible Bruton's Tyrosine Kinase Inhibitor as an Orally Efficacious Agent for Autoimmune Diseases” (J Med Chem, 2020):
pIC50: −log10 of the molar value. In brackets after ≈: the same amount, converted by molar mass.

How the values were obtained:
[1] = Lipophilicity, log D of compound at pH 7.4 by shake flask method; type: physicochemical; conditions: buffer
[2] = Protein binding in rat plasma assessed as unbound fraction; type: ADME, cell-free
[3] = Half life in human at 10 to 120 mg administered orally using tablet form of sample; type: ADME; conditions: in vivo, po, dose 10-120 mg
In short: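 Phase I single ascending dose study in healthy volunteers; oral tablet at 10 mg escalating through a 120 mg cohort; plasma pharmacokinetics followed, median t1/2 reported per cohort.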

[4] = Cmax in rat at 5 mg/kg, po; type: ADME, organism-based; design: route oral, dose 5 mg/kg; conditions: in vivo
[5] = Protein binding in dog plasma assessed as unbound fraction; type: ADME, cell-free, Canis lupus familiaris
[6] = Lipophilicity, log D of compound by UV-HPLC method; type: physicochemical
[7] = target: T1, Cytochrome P450 3A4 (Homo sapiens, UniProt P08684); assay: Inhibition of CYP3A4 in human liver microsomes using midazolam as substrate measured after 15 mins in presence of NADPH by LC-MS/MS analysis; type: ADME
T1 sequence (P08684 whole entry): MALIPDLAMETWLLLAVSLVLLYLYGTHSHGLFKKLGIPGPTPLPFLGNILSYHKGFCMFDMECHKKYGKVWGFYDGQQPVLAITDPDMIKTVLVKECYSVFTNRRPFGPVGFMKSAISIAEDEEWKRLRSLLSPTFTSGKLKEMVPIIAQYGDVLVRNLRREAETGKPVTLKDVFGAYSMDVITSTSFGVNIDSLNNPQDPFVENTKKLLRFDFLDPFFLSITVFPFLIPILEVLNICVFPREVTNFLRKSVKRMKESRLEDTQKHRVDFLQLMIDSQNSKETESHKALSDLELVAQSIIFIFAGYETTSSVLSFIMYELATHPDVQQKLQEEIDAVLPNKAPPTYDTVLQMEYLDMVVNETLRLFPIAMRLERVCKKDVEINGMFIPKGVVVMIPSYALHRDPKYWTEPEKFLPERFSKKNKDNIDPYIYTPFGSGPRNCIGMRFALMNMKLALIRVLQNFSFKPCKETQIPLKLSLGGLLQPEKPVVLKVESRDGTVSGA

[8] = Toxicity in Sprague-Dawley rat assessed as effect on respiratory system administered as single dose; conditions: in vivo
In short: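 Single-dose CNS and respiratory safety studies in rats.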

[9] = target: Cytochrome P450 2D6 (Homo sapiens, UniProt P10635); assay: Inhibition of CYP2D6 in human liver microsomes using dextromethorphan as substrate measured after 15 mins in presence of NADPH by LC-MS/MS analysis; type: ADME
Chain of Cytochrome P450 2D6 (P10635 whole entry): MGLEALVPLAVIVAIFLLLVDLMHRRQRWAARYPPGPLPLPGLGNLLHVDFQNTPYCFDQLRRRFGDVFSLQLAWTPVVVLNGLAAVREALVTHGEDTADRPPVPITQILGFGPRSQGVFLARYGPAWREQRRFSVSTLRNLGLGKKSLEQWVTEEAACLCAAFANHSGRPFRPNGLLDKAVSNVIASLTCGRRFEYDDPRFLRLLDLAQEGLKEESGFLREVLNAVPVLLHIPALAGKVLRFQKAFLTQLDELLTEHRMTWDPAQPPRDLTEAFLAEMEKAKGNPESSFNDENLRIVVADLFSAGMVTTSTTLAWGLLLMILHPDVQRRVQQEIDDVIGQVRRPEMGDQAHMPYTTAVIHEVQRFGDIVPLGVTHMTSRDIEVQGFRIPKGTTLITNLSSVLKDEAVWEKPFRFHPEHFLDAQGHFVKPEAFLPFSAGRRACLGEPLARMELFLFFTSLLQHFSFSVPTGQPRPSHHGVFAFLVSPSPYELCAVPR

[10] = Toxicity in Sprague-Dawley rat measured up to 13 weeks; conditions: in vivo
In short: (§1)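 GLP toxicity studies lasting up to 13 weeks, run in Sprague-Dawley rats and cynomolgus monkeys.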

[11] = target: T2, Cytochrome P450 2B6 (Homo sapiens, UniProt P20813); assay: Induction of CYP2B6 in human hepatocytes up to 50 uM; type: ADME, cell-based, Hepatocyte
T2 sequence (P20813 whole entry): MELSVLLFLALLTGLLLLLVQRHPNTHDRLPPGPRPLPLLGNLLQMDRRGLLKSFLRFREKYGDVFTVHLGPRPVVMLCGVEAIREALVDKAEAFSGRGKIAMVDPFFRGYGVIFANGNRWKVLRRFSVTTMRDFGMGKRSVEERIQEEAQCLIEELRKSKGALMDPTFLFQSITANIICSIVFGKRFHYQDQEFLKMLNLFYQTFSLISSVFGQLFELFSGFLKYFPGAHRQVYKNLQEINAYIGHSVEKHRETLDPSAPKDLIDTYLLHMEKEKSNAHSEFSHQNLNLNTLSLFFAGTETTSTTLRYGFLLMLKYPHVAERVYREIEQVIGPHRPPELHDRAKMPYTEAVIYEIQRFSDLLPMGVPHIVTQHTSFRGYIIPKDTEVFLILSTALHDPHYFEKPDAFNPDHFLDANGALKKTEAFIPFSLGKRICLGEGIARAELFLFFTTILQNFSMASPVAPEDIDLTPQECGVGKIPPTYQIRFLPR
In short: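 Sandwich-cultured human hepatocytes exposed at concentrations up to 50 μM; induction of CYP1A2, 2B6 and 3A4 assessed.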

[12] = target: Tyrosine-protein kinase BTK (Mus musculus, UniProt P35991); assay: In vivo inhibition of BTK in TI-2 antigen/ NP-Ficoll-induced DBA1 mouse immunized model assessed as reduction in BTK phosphorylation administered orally twice daily for 10 days measured post last dose; type: functional, organism-based
Chain of Tyrosine-protein kinase BTK (P35991 whole entry): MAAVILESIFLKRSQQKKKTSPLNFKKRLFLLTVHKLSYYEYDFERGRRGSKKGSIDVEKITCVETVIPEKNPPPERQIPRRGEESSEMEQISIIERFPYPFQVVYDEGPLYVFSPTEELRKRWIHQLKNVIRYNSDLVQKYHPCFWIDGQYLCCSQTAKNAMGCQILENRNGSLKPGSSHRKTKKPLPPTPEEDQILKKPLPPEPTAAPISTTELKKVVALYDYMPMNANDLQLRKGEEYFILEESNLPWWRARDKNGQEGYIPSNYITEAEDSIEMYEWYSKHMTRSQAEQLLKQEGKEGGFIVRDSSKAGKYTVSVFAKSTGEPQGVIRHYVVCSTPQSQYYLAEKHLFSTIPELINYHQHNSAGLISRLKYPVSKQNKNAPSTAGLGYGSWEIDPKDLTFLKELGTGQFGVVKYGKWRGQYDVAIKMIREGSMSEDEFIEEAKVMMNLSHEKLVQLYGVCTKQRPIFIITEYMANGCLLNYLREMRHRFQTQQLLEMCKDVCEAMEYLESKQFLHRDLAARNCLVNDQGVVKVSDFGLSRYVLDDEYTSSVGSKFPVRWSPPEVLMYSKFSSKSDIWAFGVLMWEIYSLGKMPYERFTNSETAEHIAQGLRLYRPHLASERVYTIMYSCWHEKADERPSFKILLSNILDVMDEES
In short: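 Female DBA/1 mice, nine per arm, were immunized with 30 µg NP-Ficoll ip on day 0 and dosed PO twice daily for 10 days (1-50 mg/kg/dose) in 0.5% carboxymethylcellulose/0.1% Tween 80. On day 10, serum NP-specific IgM was measured by ELISA on NP-BSA plates (biotin anti-IgM, streptavidin-HRP, ABTS, 405 nm) and titer interpolated against a pooled positive serum standard, reported as reduction vs vehicle. Whole-blood pBTK was taken at pre-last dose and 1 and 4 h post final dose.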

[13] = Stability in rat plasma assessed as parent compound remaining after 6 hrs; type: ADME, cell-free; conditions: read-out: Stabilty
In short: (§2)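 Compound incubated in plasma for 6 hours, then percentage of parent compound remaining determined.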

[14] = Stability in cynomolgus monkey plasma assessed as parent compound remaining after 6 hrs; type: ADME, cell-free, Macaca fascicularis; conditions: read-out: Stabilty; in short: as §2
[15] = Toxicity in cynomolgus monkey assessed as effect on cardiovascular system administered as single dose; design: species or system Macaca fascicularis; conditions: in vivo
In short: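 Single-dose cardiovascular safety study in cynomolgus monkeys.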

[16] = Toxicity in cynomolgus monkey assessed as effect on gross pathology measured up to 13 weeks; design: species or system Macaca fascicularis; conditions: in vivo, 2184 h; in short: as §1
[17] = Half life in rat at 1 mg/kg, iv; type: ADME, organism-based; conditions: in vivo
[18] = Kinetic solubility of compound at pH 6.8 by shake flask method; type: physicochemical; conditions: buffer, read-out: Kinetic_solubility
[19] = Aqueous solubility of compound in simulated intestinal fluid at pH 7 by HPLC method; type: physicochemical
[20] = Protein binding in cynomolgus monkey plasma assessed as unbound fraction; type: ADME, cell-free, Macaca fascicularis
[21] = Toxicity in cynomolgus monkey assessed as effect on food consumption measured up to 13 weeks; design: species or system Macaca fascicularis; conditions: in vivo, 2184 h; in short: as §1
[22] = Clearance in dog at 1 mg/kg, iv; type: ADME, organism-based, Canis lupus familiaris; conditions: in vivo
[23] = Toxicity in Sprague-Dawley rat assessed as effect on clinical pathology measured up to 13 weeks; conditions: in vivo, 2184 h; in short: as §1
[24] = Clearance in cynomolgus monkey at 1 mg/kg, iv; type: ADME, organism-based, Macaca fascicularis; conditions: in vivo
[25] = Volume of distribution at steady state in rat at 1 mg/kg, iv; type: ADME, organism-based; conditions: in vivo, read-out: Vdss
In short: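 Intravenous dosing at 1 mg/kg in male SD rats, measured in triplicate; vehicle 40% NMP solution. Clearance expressed as %Qh.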

[26] = Toxicity in cynomolgus monkey assessed as histopathological changes measured up to 13 weeks; design: species or system Macaca fascicularis; conditions: in vivo, 2184 h; in short: as §1
[27] = Half life in cynomolgus monkey at 1 mg/kg, iv; type: ADME, organism-based, Macaca fascicularis; conditions: in vivo
[28] = Toxicity in Sprague-Dawley rat assessed as effect on clinical sign measured up to 13 weeks; conditions: in vivo, 2184 h; in short: as §1
[29] = AUC in dog at 5 mg/kg, po; type: ADME, organism-based, Canis lupus familiaris; design: dose 5 mg/kg; conditions: in vivo
[30] = Volume of distribution at steady state in dog at 1 mg/kg, iv; type: ADME, organism-based, Canis lupus familiaris; conditions: in vivo, read-out: Vdss
In short: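 Intravenous dosing at 1 mg/kg; vehicle 70:30 PEG-400:H2O solution.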

[31] = Kinetic solubility of compound at pH 1.5 by shake flask method; type: physicochemical; conditions: buffer, read-out: Kinetic_solubility
[32] = Cmax in cynomolgus monkey at 5 mg/kg, po; type: ADME, organism-based, Macaca fascicularis; design: route oral, dose 5 mg/kg; conditions: in vivo
[33] = AUC (infinity) in Sprague-Dawley rat at 50 mg/kg; type: ADME, organism-based; design: time infinity, dose 50 mg/kg; conditions: in vivo
In short: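 Sprague-Dawley rats and cynomolgus monkeys given compound daily in GLP toxicity studies lasting up to 13 weeks; daily AUCinf taken at the no-observed-adverse-effect dose level of each species.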

[34] = Clearance in Sprague-Dawley rat at 1 mg/kg, iv relative to hepatic blood flow; type: ADME, organism-based; conditions: in vivo
[35] = Drug metabolism in human liver microsomes assessed as O-deisopropylation; type: ADME, Microsome
[36] = Toxicity in cynomolgus monkey assessed as change in body weight measured up to 13 weeks; design: species or system Macaca fascicularis; conditions: in vivo, 2184 h; in short: as §1
[37] = target: T1, Cytochrome P450 3A4; assay: Inhibition of CYP3A4 in human liver microsomes using testosterone as substrate measured after 15 mins in presence of NADPH by LC-MS/MS analysis; type: ADME
[38] = AUC in rat at 5 mg/kg, po; type: ADME, organism-based; design: dose 5 mg/kg; conditions: in vivo

Cc1cc(-c2ccnc(Nc3cnn(C)c3)n2)ccc1CNC(=O)N1CC(OC(C)C)C1
logD [1]: 2.92 | fraction unbound [2]: 0.0128 | half-life [3]: 6 h | Cmax [4]: 2920 ng/mL | fraction unbound [5]: 0.113 | logD [6]: 2.32 | pIC50 [7]: < 4.60 | Activity [8]: Non-Toxic | pIC50 [9]: < 4.60 | NOAEL at 2184 h [10]: 50 mg/kg/day | Activity [11]: Not Active | pIC50 [12]: 6.89 | remaining at 6 h [13]: > 95% | remaining at 6 h [14]: > 95% | Activity [15]: Non-Toxic | Activity [16]: Non-Toxic | half-life [17]: 1.2 h | solubility kinetic [18]: > 10 µg/mL | solubility [19]: 1 µg/mL (≈ 2.3 µM) | fraction unbound [20]: 0.0362 | Activity [21]: Non-Toxic | clearance [22]: 11 mL/min/kg | Activity [23]: Non-Toxic | clearance [24]: 11 mL/min/kg | Vd [25]: 0.2 L/kg | Activity [26]: Non-Toxic | half-life [27]: 0.9 h | Activity [28]: Non-Toxic | AUC [29]: 1940 ng·h/mL | Vd [30]: 1.2 L/kg | solubility kinetic [31]: > 50 µg/mL | Cmax [32]: 282 ng/mL | AUC(0-inf) [33]: 376000 ng·h/mL | CL [34]: 1% | Drug metabolism [35]: Metabolite_Detected | Activity [36]: Non-Toxic | pIC50 [37]: < 4.60 | AUC [38]: 11900 ng·h/mL
